Consider 39 molecules from ChEMBL document CHEMBL4513216, “Probing the Open Global Health Chemical Diversity Library for Multistage-Active Starting Points for Next-Generation Antimalarials” (ACS Infect Dis, 2020).

The data set can be described thus: Toxicity liver stage against HepG2, at 10uM. Format: cell-based. On the set-up: test concentration 10 uM, cell line HepG2-A16-CD81EGFP. The settings on record: human, HepG2-A16-CD81EGFP cells; read-out: INHIBITION
In outline: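 Uninfected HepG2-A16-CD81EGFP cells, 3 × 10^3 per well, 1536-well, plated on prespotted compound at 10 μM final, parasite-free screening media added to match infected plates; puromycin 10 μM positive, DMSO 0.5% negative; run in parallel with 48 h PbLuc assay at 37 °C, 5% CO2; viability by CellTiter-Glo luminescence, normalized to controls.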
Consider `Cc1ccc2c(c1)nc1n2[C@@H](CNC(=O)c2cncnc2)COC1`, for which the cytotoxicity at 10 µM stood at 5.6%.
The figure for `Cc1ccc(-c2cn3c(n2)CO[C@@H](CNCc2cnn(C)c2)C3)cc1` is -1.23%; for `COCCN1CC(O)CN(C(=O)c2ccc(SC)cc2)CC1=O` (centres undefined) it is -0.53%.
On to `CC(C)COC(=O)N1CC(=O)N(CCCc2ccccc2)CC(O)C1` (centres undefined), for which the cytotoxicity at 10 µM came out at 0.853%.
Under `COCCNC(=O)CCN1C(=O)CC2(CCCC2)C1=O` stands 2.34%; under `CC(C)(C)c1csc(CN2CCN(S(=O)(=O)c3cccnc3)CC2)n1`, 3.21%.
For `CS(=O)(=O)N1CCOC2(CCN(c3ncccn3)CC2)c2ccccc21`, the cytotoxicity at 10 µM is -1.52%.
The figure for `CCC(CC)CN1C[C@@H]2OCCN(Cc3cnn(C)c3)[C@@H]2C1` is -144%.
Under `O=C(NCC1CC1)C1CN(C(=O)c2cnccn2)CC12CCOCC2` (centres undefined) stands 8.27%; under `CC(C(=O)N(C)Cc1ccc(Br)o1)n1cncn1` (centres undefined), 5.87%.
The figure for `CNC(=O)C(CC(C)C)NC(=O)c1cccc(-c2nc(C)cs2)c1` (centres undefined) is 14.5%; for `Cc1cnn(C2CN(CC(O)c3ccccc3)C2)c1` (centres undefined) it is -2.55%.
Consider `CC(C)c1ncncc1C(=O)NCCN1CCCC1`, for which the cytotoxicity at 10 µM is -9.91%.
With `CCc1nc(CSC2CCCN(c3cnn(C)c3)C2=O)cs1` (centres undefined), the cytotoxicity at 10 µM amounted to 14.1%.
The figure for `Cc1ccc(CCc2nc(C3CCOC3)no2)o1` (centres undefined) is 3.04%; for `CCC(C)NC(=O)Nc1ccc(CN2CCOC2=O)cc1` (centres undefined) it is 10.5%.
Under `Cc1ccc(N2CCC3(CC2)CC(OCC(=O)N(C)C)CO3)nn1` (centres undefined) stands -7.59%; under `Cc1cc(C)n(C2CN(C(=O)Cn3c(C)cc(=O)c4ccccc43)C2)n1`, -5.56%.
Under `COc1ccc(-c2ccnc(N)c2)c(C)c1` stands 6.63%; under `CC(=O)NCCNc1cc(C)nc2cc(C)nn12`, -6.91%; under `COc1ccccc1C(NCc1ccc(SC)cc1)c1nccn1C` (centres undefined), -11.6%.
As to `CN(C)Cc1nc(C(C)(C)NC(=O)C2CC(=O)N(CC3CC3)C2)no1` (centres undefined), the cytotoxicity at 10 µM was -5.9%.
The figure for `CCOc1cc(C)nc(N2CCN(C(=O)c3ccnn3C)CC2)n1` is -4.37%.
The figure for `CCOC(=O)NC(C(=O)NCc1ccc(N2CCCCC2)nc1)C(C)C` (centres undefined) is -6.09%; for `O=C(O)C1(Cc2cccc(-c3cccs3)c2)CCCNC1` (centres undefined) it is 4.43%.
Regarding `O=C(NCc1ccco1)[C@@]12CCO[C@@H]1CCN(C1CCC1)C2`, the cytotoxicity at 10 µM worked out at 12.3%.
The figure for `CN(C)Cc1cn2c(n1)CN(CC1CCCC1)CC2` is -149%; for `CN(C)CCN1CC[C@@H]2O[C@@H](COCC(=O)N3CCCC3)CC[C@@H]21` it is -1.78%; for `Cc1cccc(CN2C[C@H](OCc3csc(C)n3)[C@H]3COC[C@H]32)n1` it is 3.22%.
Under `Cc1cccc(CN2Cc3[nH]nc(COCCO)c3C2)n1` stands 0.442%; under `Cc1noc(C)c1CN1CCN(Cc2ccncc2)c2ncccc2C1`, 5.51%; under `Cc1cccc(CO[C@@H]2C[C@H]3CN(c4ncccn4)CCN3C2)n1`, 1.39%.
For `c1cn2c(n1)CN(C1CCOCC1)CC(CN1CCCC1)C2` (centres undefined), the cytotoxicity at 10 µM is -0.123%.
The figure for `O=C(c1ccco1)N1CCc2ncnc(Oc3cccnc3)c2CC1` is -2.86%; for `CCOC1CC2(CCN(Cc3cccn3C)CC2)C1` it is -149%; for `COc1ccc(CN2CCC[C@@H]3CN(C(=O)c4ccco4)C[C@@H]32)cc1` it is 1.44%.
The figure for `COCC(=O)N1CCc2c(nnn2C)C1COCCN1CCCC1` (centres undefined) is 11.6%.
The figure for `Cn1cc(CN2CCC3(CCCN3Cc3cccnc3)CC2)cn1` is 2.43%; for `CC(C)N(C)Cc1cncc2c1CCN(C(=O)c1ccc[nH]1)C2` it is 3.73%.
